Shown are actives, neighbours in structure and some others; about 4% of the full set was active somewhere.
TAAR1 antag: human TAAR1 antagonism | actives 1.5% (n = 360,000) | Q96RJ0 | CHO RD-HGA16 TAAR1, Fluo-8 calcium fluorescence, antagonist | inhibition, % at 3 µM;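 active = inhibition above a per-plate cutoff, the mean inhibition of test compounds on that plate plus 3 SD, cut at about 49% in these data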
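Test system: CHO RD-HGA16 cells bearing hTAAR1 | Reagent: β-PEA, EC80 | Compound dosing: 3 µM, single point | Schedule: Dye loading 75 min at 37 °C, then 30 min room temperature | Signal: Calcium fluorescence with Fluo-8 | Evaluation: Percent inhibition of PEA-evoked calcium signal, max/basal emission ratio | Control set: DMSO-only wells and EC80 β-PEA-stimulated wells | Repeats: Singlicate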
GPR7 antagonist: antagonists of human GPR7 (neuropeptides B/W receptor 1); P48145; GPR7-expressing cells, fluorescence antagonist assay; inhibition, % at 4.4 µM; actives 1.1% (n = 290,000); in the data active = inhibition above about 16%, passing the limit was not always enough;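 note: cells stimulated with the agonist NPW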
TAAR1 agonist: agonists of human TAAR1; CHO RD-HGA16 TAAR1, Fluo-8 calcium fluorescence; vehicle wells 0%, saturating PEA agonist 100%; activation, % at 3 µM; actives 0.99% (n = 360,000); AID 624467;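 active = activation above the mean activation of all test compounds in the run plus 3 SD, cut at about 38% in these data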
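Test system: RD-HGA16 (CHO) cells co-expressing Gα16 and hTAAR1 | Doses: Single dose, 3 µM | Schedule: 17-24 h seeding, 75 min 37 °C dye, 30 min RT | Evaluation: % activation from peak over basal fluorescence ratio, DMSO-to-PEA scaled | Technique: Kinetic Fluo-8 calcium fluorescence | Benchmarks: Low control DMSO, high control PEA (EC100)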
DAGLB inh: blocks human DAGLB lipase activity. Q8NCG7. HEK293T DAGLB membrane lysate, EnzChek fluorogenic substrate. inhibition, % at 5.17 µM. actives 0.059% (n = 340,000); in the data active = inhibition above about 34%
Target sequence (Q8NCG7 whole entry, looked up): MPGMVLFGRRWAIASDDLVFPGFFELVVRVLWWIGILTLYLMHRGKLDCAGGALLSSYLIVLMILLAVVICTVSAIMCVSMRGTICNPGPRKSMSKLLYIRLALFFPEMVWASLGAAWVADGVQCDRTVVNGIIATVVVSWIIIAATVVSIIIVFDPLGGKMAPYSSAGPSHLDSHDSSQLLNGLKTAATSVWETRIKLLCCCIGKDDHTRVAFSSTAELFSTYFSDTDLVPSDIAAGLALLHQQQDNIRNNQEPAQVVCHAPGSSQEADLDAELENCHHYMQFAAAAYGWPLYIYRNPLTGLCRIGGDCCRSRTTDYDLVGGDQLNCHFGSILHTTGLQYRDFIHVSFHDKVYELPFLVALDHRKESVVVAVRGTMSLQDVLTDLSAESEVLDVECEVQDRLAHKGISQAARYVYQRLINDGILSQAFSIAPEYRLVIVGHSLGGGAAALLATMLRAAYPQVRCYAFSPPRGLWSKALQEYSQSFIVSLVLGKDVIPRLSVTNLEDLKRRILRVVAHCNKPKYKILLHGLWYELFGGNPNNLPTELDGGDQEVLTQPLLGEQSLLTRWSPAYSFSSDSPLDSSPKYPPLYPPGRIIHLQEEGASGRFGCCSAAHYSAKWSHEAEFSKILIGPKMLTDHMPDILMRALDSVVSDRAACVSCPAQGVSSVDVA
MPTP block: inhibitors of mitochondrial permeability transition pore | AID 602449 | actives 1.4% (n = 360,000) | isolated mouse mitochondria, Ca2+ swelling absorbance, 30 min | inhibition, % at 10 µM;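 active = inhibition of 50% or more, scaled per plate between neutral and stimulator controls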
GPR7 antag conf: confirmation of human GPR7 antagonists | GPR7-expressing cells, calcium fluorescence antagonist mode | AID 1952 | actives 52% (n = 2,400) | shares compounds with GPR7 antagonist | inhibition, % at 4.4 µM; in the data active = inhibition above about 24%;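 note: stimulated with the GPR7 agonist NPW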
MCHR1 antagonist: MCHR1 (human) antagonism in GPR7 counter-screen. shares compounds with GPR7 antagonist. MCHR1-expressing cells, fluorescence antagonist assay. inhibition, % at 4.4 µM. actives 62% (n = 2,400). AID 2148; in the data active = inhibition above about 22%
Numbers stand for hits.

What do the screens show for `COC(=O)[C@]1(Cc2ccccc2)N[C@H](CN(C)C(=O)c2ccc(C(C)(C)C)cc2)[C@@H]2C(=O)N(Cc3ccccc3)C(=O)[C@@H]21`?
TAAR1 antag: inactive; TAAR1 agonist: inactive; DAGLB inh: inactive; MPTP block: inactive

Results for CC(C)CCC1(CCNC(C)c2cccs2)CCOC(C)(C)C1 (centres undefined) ?
TAAR1 antag: inactive; GPR7 antagonist: 23.3; TAAR1 agonist: inactive; DAGLB inh: inactive; MPTP block: inactive; GPR7 antag conf: inactive; MCHR1 antagonist: inactive

How did Cc1ccc(Nc2nc(C)c(CCC(C)C)c(=O)[nH]2)cc1 do in these assays?
TAAR1 antag: inactive; GPR7 antagonist: inactive; TAAR1 agonist: inactive; DAGLB inh: inactive; MPTP block: inactive

How did CCC(=O)N1CCN(c2ccccc2NC(=O)COc2ccc(C(C)C)cc2)CC1 do in these assays?
TAAR1 antag: inactive; GPR7 antagonist: 26.6; TAAR1 agonist: inactive; DAGLB inh: inactive; MPTP block: inactive; GPR7 antag conf: inactive; MCHR1 antagonist: inactive

Results for O=C(CSc1nnnn1-c1cccc(C(=O)O)c1)NC(c1ccccc1)c1ccccc1 ?
TAAR1 antag: inactive; GPR7 antagonist: inactive; TAAR1 agonist: inactive; DAGLB inh: inactive; MPTP block: inactive

What do the screens show for `Cc1cccc(N2C(=O)c3cccc4c(N(C)CCO)ccc(c34)C2=O)c1`?
GPR7 antagonist: 25.1; DAGLB inh: inactive; MPTP block: inactive; GPR7 antag conf: 34.2; MCHR1 antagonist: 52.8

What do the screens show for `CCCCNC(=O)CN1C(=O)C(CC)Oc2ccc(Cl)cc21` (centres undefined)?
TAAR1 antag: inactive; GPR7 antagonist: 28; TAAR1 agonist: inactive; DAGLB inh: inactive; MPTP block: inactive; GPR7 antag conf: inactive; MCHR1 antagonist: 25

What do the screens show for `CC(C)C[C@@H]1COc2cc(NCCCN3CCOCC3)ccc2S(=O)(=O)N1`?
TAAR1 antag: inactive; TAAR1 agonist: inactive

How did C=CCN1CC(c2nc3ccccc3n2CCOc2ccccc2)CC1=O (centres undefined) do in these assays?
TAAR1 antag: inactive; GPR7 antagonist: 33; TAAR1 agonist: inactive; DAGLB inh: inactive; MPTP block: inactive; GPR7 antag conf: inactive; MCHR1 antagonist: inactive

How did Nn1c(SC/C=C/c2ccccc2)nnc1-c1ccco1 do in these assays?
TAAR1 antag: inactive; GPR7 antagonist: inactive; TAAR1 agonist: inactive; DAGLB inh: inactive; MPTP block: inactive

Results for C(=C\c1ccccc1)/CSc1nnc(-c2ccccc2)n1Cc1ccco1 ?
TAAR1 antag: inactive; GPR7 antagonist: 31.5; TAAR1 agonist: inactive; DAGLB inh: inactive; MPTP block: inactive; GPR7 antag conf: 41.5; MCHR1 antagonist: 63.9

What do the screens show for `COCCNC(=S)N(C)[C@H]1C[C@H]2c3[nH]c4ccccc4c3CCN2C(=O)[C@H]1[C@H](C)O`?
TAAR1 antag: inactive; TAAR1 agonist: inactive

Results for Cc1ccc(C)c(CN2CCC(CNC(=O)Nc3ccc(F)c(Cl)c3)CC2)c1 ?
TAAR1 antag: inactive; GPR7 antagonist: 38; TAAR1 agonist: 38; DAGLB inh: inactive; MPTP block: inactive; GPR7 antag conf: 40; MCHR1 antagonist: 68

What do the screens show for `CS(=O)(=O)c1ccc(-c2cccc(NC(=O)COc3ccc(Cl)cc3)c2)nn1`?
TAAR1 antag: inactive; GPR7 antagonist: inactive; TAAR1 agonist: inactive; DAGLB inh: inactive; MPTP block: inactive

Results for Cc1ccc(NC2=NC(c3ccc(O)cc3)n3c(nc(C)cc3=O)N2)cc1 (centres undefined) ?
TAAR1 antag: inactive; GPR7 antagonist: inactive; TAAR1 agonist: inactive; DAGLB inh: inactive; MPTP block: inactive

What do the screens show for `O=C(N[C@@H](Cc1cccnc1)C(=O)N1CCC[C@H]1C(=O)NC1CCCC1)c1ccc(Cl)c(Cl)c1`?
TAAR1 antag: inactive; TAAR1 agonist: inactive

What do the screens show for `COC(=O)C1=C(C)N(C)C(=NCc2ccc(C(F)(F)F)cc2)NC1c1ccc(Cl)cc1` (centres undefined)?
TAAR1 antag: inactive; TAAR1 agonist: inactive

Assay outcomes from PubChem.
